In BindingDB's records for doi:10.1021/jm020334u (Roche Discovery Welwyn, 2003):

Target: Polymerase acidic protein (Influenza A virus (strain A/Puerto Rico/8/1934 H1N1), UniProt P03433)
Test: Inhibitory concentration against cap-dependent endonuclease activity of influenza virus RNP
How it was run: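 Gel-based cap-dependent endonuclease assay. 1 nM influenza RNP was incubated with 0.1 nM cap-labeled 20-mer G20 RNA in 50 mM Tris-HCl pH 8 with 1 mM MgCl₂, 20 mM KCl, 1 U/μL RNase inhibitor and 0.3% Triton X-100, for 5 min at 31 °C. Cleavage products were resolved on polyacrylamide gels and quantified by phosphorimager. IC50 came from dose–response curves.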

SMILES	IC50 [µM]
CC(C)C=c1[nH]c(=Cc2ccc(F)cc2)c(=O)[nH]c1=O [3-(4-fluorobenzylidene)-5-isobutylpyrazine-2,6(1H,3H)-dione]	> 365
COCOn1c(=O)c(=CC(C)C)[nH]c(=CC(C)C)c1=O [(3Z)-5-isobutyl-1-(methoxymethoxy)-3-(2-methylpropylidene)pyrazine-2,6(1H,3H)-dione]	> 355
